Experimental data as given in the M2OR odorant receptor database.

Experiments:
Settings in all cases: stereoisomer not certain
[1] = molecular target: T1, UniProt Q8VF52
T1 sequence (whole entry): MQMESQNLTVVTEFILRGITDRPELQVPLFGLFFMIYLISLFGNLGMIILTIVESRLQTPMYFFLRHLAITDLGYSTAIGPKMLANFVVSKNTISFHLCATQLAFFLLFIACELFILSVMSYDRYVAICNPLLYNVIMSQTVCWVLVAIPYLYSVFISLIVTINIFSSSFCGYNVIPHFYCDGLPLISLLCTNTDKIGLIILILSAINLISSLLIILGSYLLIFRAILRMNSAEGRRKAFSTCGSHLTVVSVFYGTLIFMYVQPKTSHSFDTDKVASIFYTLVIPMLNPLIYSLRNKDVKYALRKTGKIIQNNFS
Procedure, shortened: (§1)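 Assay methods differ from source to source, frequently being transient luciferase assays in mammalian cell lines. For each receptor–molecule pair, the label responsive (active) applies when the original authors judged the measured signal statistically different from baseline, and non-responsive (inactive) applies otherwise.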

[2] = molecular target: T2, UniProt Q8VFM8
T2 sequence (whole entry): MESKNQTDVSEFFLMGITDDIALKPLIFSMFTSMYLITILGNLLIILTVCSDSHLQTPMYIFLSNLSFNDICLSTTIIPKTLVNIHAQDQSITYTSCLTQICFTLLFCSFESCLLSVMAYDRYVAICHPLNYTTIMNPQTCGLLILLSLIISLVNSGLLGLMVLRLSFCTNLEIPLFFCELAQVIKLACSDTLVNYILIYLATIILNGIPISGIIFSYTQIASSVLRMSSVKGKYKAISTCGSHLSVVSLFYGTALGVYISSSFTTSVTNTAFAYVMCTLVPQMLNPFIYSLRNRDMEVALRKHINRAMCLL
Procedure, shortened: as §1

[3] = molecular target: T3, UniProt Q8VFP5
T3 sequence (whole entry): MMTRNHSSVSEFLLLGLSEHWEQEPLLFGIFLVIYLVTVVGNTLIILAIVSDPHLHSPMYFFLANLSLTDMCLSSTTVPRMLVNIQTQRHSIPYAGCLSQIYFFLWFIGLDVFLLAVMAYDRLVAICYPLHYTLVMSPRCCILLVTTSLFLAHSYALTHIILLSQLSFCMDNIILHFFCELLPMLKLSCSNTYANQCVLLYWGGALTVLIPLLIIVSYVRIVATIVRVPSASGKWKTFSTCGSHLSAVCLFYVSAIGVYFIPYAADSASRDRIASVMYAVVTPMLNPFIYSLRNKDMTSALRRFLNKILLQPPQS
Procedure, shortened: as §1

[4] = molecular target: T4, UniProt Q8VG01
T4 sequence (whole entry): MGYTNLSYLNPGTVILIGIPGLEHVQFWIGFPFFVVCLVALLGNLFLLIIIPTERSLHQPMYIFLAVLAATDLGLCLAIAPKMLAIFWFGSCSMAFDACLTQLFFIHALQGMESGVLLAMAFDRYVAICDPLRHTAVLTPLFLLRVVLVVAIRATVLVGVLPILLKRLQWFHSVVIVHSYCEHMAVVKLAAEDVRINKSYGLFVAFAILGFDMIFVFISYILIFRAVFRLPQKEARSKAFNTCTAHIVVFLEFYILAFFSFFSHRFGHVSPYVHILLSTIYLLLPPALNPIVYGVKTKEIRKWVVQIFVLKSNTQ
Procedure, shortened: as §1

[5] = molecular target: T5, UniProt Q8VG27
T5 sequence (whole entry): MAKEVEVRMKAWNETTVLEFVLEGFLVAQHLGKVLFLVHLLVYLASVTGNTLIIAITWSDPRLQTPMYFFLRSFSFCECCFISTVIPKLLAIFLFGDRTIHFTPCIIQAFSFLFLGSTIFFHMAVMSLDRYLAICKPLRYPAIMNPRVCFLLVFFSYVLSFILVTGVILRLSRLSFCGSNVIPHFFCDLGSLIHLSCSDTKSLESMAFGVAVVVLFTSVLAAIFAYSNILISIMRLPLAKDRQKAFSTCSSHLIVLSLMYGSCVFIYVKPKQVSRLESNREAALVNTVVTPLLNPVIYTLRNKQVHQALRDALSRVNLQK
Procedure, shortened: as §1

[6] = molecular target: T6, UniProt Q8VG53
T6 sequence (whole entry): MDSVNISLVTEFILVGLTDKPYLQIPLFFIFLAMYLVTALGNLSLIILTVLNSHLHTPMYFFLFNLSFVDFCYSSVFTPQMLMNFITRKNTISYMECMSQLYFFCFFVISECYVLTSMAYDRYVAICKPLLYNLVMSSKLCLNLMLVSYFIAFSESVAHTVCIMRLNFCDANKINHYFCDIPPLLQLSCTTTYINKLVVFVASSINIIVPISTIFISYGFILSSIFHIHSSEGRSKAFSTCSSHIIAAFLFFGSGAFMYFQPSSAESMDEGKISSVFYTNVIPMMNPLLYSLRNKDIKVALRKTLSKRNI
Procedure, shortened: as §1

[7] = molecular target: T7, UniProt Q8VG64
T7 sequence (whole entry): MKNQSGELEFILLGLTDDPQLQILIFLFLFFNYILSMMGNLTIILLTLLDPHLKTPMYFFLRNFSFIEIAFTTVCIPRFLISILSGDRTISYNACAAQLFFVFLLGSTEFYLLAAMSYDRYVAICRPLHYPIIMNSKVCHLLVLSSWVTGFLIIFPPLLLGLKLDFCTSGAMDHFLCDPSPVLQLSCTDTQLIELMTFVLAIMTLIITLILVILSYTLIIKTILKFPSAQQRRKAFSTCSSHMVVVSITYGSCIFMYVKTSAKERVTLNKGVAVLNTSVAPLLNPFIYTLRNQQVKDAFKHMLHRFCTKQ
Procedure, shortened: as §1

[8] = molecular target: T8, UniProt Q8VGB9
T8 sequence (whole entry): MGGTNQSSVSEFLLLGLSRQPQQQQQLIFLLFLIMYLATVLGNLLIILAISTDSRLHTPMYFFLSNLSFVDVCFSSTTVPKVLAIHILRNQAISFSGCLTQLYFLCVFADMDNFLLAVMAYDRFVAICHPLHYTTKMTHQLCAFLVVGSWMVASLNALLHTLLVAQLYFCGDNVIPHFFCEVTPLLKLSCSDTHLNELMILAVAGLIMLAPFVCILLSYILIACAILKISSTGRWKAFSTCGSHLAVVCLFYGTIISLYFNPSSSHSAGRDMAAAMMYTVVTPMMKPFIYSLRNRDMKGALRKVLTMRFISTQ
Procedure, shortened: as §1

[9] = molecular target: T9, UniProt Q8VGC6
T9 sequence (whole entry): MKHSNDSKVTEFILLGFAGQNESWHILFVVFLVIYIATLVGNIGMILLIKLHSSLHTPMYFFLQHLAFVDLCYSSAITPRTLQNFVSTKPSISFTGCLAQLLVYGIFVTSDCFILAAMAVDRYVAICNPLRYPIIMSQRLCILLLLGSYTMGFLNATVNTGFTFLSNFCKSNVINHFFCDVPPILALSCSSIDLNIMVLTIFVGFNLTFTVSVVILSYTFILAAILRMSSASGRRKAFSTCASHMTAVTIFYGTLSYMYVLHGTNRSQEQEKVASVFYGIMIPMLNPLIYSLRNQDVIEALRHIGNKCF
Procedure, shortened: as §1

[10] = molecular target: T10, UniProt Q8VGJ3
T10 sequence (whole entry): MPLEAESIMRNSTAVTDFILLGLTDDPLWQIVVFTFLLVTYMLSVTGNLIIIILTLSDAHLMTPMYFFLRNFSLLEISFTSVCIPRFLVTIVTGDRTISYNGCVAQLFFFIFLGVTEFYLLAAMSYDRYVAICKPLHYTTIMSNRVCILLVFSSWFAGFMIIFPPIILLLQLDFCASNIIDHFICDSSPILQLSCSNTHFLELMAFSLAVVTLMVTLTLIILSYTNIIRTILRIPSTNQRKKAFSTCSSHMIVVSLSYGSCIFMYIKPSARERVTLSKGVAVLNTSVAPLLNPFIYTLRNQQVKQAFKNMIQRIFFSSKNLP
Procedure, shortened: as §1

Measured: odorant receptor agonist call

Oc1ccccc1Br
inactive: all assays above
